Test results taken from ChEMBL document CHEMBL1649261, “Pharmacodynamic profile of tigecycline against methicillin-resistant Staphylococcus aureus in an experimental pneumonia model” (Antimicrob Agents Chemother, 2009).

What was measured:
Type in all cases: functional
Staphylococcus aureus [1] = assay: Antibacterial activity against methicillin-susceptible Staphylococcus aureus ATCC 29213 by microdilution method
Method in brief: (§1)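 Tigecycline MIC measured in triplicate by broth microdilution following CLSI guidelines. Isolates were stored at −80°C in skim milk and subcultured twice on blood agar before testing.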

Staphylococcus aureus [2] = assay: Antibacterial activity against community-acquired methicillin-resistant Staphylococcus aureus 144 by microdilution method; method in brief: as §1
Staphylococcus aureus [3] = assay: Antibacterial activity against community-acquired methicillin-resistant Staphylococcus aureus 147 by microdilution method; method in brief: as §1
Staphylococcus aureus [4] = assay: Antibacterial activity against hospital-acquired methicillin-resistant Staphylococcus aureus 56 by microdilution method; method in brief: as §1
Staphylococcus aureus [5] = assay: Antibacterial activity against hospital-acquired methicillin-resistant Staphylococcus aureus 152 by microdilution method; method in brief: as §1

C[C@H]1COc2c(N3CCN(C)CC3)c(F)cc3c(=O)c(C(=O)O)cn1c23.C[C@H]1COc2c(N3CCN(C)CC3)c(F)cc3c(=O)c(C(=O)O)cn1c23.O [LEVOFLOXACIN]
MIC (Staphylococcus aureus [1]): 0.25 µg/mL | MIC (Staphylococcus aureus [2]): 0.5 µg/mL | MIC (Staphylococcus aureus [3]): 8 µg/mL | MIC (Staphylococcus aureus [4]): 0.25 µg/mL | MIC (Staphylococcus aureus [5]): 0.25 µg/mL
